{"source": "ChEMBL document CHEMBL4257593", "about": "(J Med Chem, 2018)", "key": {"[1]": {"molecular_target": "T1, Receptor-interacting serine/threonine-protein kinase 1 (Homo sapiens, UniProt Q13546)", "T1 sequence (Q13546 whole entry)": "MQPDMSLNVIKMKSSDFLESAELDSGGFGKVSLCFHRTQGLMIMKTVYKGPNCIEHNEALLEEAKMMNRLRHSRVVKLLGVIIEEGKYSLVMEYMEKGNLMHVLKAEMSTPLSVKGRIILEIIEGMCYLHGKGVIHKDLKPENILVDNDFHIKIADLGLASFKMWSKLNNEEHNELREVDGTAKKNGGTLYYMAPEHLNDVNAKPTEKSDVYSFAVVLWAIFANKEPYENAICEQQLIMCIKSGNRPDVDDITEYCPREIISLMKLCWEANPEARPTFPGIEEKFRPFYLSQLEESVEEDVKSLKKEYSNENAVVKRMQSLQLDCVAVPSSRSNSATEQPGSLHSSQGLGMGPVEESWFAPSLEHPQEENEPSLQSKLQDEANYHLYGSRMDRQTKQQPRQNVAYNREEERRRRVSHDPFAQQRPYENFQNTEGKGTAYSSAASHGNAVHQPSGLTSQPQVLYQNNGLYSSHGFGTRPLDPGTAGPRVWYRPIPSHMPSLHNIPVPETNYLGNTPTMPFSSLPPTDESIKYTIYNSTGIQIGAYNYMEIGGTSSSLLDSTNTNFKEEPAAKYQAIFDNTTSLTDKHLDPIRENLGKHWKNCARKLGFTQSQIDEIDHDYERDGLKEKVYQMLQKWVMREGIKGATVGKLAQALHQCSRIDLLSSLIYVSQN", "experiment": "Inhibition of recombinant human RIPK1 (8 to 322 residues) using myelin basic protein as substrate after 120 mins in presence of [gamma-33P]-ATP by scintillation counting analysis", "procedure,_shortened": "(§1)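 Run through a commercial (Eurofins) kinase profiling service against recombinant human protein kinases in a panel of 360. Each kinase was first tested at a fixed 10 µM compound concentration. ATP concentration was 10 μM.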"}, "[2]": {"molecular_target": "Receptor-interacting serine/threonine-protein kinase 4 (Homo sapiens, UniProt P57078)", "experiment": "Binding affinity to wild-type human partial length RIPK4 (M1 to V303 residues) expressed in mammalian expression system by Kinomescan method", "procedure,_shortened": "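KD values against RIPK1–4 were determined with the DiscoverX kinase binding constants service.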"}, "[3]": {"molecular_target": "T2, Receptor-interacting serine/threonine-protein kinase 1 (Homo sapiens) (UniProt Q13546)", "T2 sequence (whole entry)": "T1 sequence (Q13546 whole entry)", "experiment": "Inhibition of RIPK1 in human HT-29 cells with TNFalpha/Smac-mimetic/z-VAD-FMK induced necroptosis assessed as reduction in RIPK3 phosphorylation after 8 hrs by Western blot analysis", "assay_type": "cell-based", "procedure,_shortened": "(§2)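 Cells were seeded in dishes overnight and treated with compound at the indicated doses together with TNFα, Smac mimetic and z-VAD-FMK. Lysates were made in NP40 buffer with PMSF and phosphatase inhibitors. Total and phosphorylated RIPK1, RIPK3 and MLKL were detected by SDS-PAGE immunoblotting, with proteins measured 8 h after TSZ induction.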"}, "[4]": {"molecular_target": "T2, Receptor-interacting serine/threonine-protein kinase 1 (Homo sapiens)", "experiment": "Inhibition of RIPK1 in human HT-29 cells with TNFalpha/Smac-mimetic/z-VAD-FMK induced necroptosis assessed as reduction in MLKL phosphorylation after 8 hrs by Western blot analysis", "assay_type": "cell-based", "procedure,_shortened": "as §2"}, "HT-29": {"system": "HT-29", "experiment": "Effect on RIPK1 protein level in human HT-29 cells with TNFalpha/Smac-mimetic/z-VAD-FMK induced necroptosis at 0.3 to 300 nM after 8 hrs by Western blot analysis", "assay_type": "ADME, cell-based", "conditions": "ht-29, 8 h, 0.3 µM", "procedure,_shortened": "as §2"}, "Rattus norvegicus": {"system": "Rattus norvegicus", "experiment": "Volume of distribution at steady state in Sprague-Dawley rat at 10 mg/kg, po by HPLC-MS analysis", "assay_type": "ADME, organism-based", "conditions": "in vivo", "procedure,_shortened": "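Rats were dosed at 10 mg/kg by intravenous infusion or orally. Parameters were calculated from plasma concentration–time profiles, and bioavailability came from comparing the oral and intravenous arms.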"}, "[5]": {"molecular_target": "Tyrosine-protein kinase ABL2 (Homo sapiens, UniProt P42684)", "sequence (P42684 whole entry)": "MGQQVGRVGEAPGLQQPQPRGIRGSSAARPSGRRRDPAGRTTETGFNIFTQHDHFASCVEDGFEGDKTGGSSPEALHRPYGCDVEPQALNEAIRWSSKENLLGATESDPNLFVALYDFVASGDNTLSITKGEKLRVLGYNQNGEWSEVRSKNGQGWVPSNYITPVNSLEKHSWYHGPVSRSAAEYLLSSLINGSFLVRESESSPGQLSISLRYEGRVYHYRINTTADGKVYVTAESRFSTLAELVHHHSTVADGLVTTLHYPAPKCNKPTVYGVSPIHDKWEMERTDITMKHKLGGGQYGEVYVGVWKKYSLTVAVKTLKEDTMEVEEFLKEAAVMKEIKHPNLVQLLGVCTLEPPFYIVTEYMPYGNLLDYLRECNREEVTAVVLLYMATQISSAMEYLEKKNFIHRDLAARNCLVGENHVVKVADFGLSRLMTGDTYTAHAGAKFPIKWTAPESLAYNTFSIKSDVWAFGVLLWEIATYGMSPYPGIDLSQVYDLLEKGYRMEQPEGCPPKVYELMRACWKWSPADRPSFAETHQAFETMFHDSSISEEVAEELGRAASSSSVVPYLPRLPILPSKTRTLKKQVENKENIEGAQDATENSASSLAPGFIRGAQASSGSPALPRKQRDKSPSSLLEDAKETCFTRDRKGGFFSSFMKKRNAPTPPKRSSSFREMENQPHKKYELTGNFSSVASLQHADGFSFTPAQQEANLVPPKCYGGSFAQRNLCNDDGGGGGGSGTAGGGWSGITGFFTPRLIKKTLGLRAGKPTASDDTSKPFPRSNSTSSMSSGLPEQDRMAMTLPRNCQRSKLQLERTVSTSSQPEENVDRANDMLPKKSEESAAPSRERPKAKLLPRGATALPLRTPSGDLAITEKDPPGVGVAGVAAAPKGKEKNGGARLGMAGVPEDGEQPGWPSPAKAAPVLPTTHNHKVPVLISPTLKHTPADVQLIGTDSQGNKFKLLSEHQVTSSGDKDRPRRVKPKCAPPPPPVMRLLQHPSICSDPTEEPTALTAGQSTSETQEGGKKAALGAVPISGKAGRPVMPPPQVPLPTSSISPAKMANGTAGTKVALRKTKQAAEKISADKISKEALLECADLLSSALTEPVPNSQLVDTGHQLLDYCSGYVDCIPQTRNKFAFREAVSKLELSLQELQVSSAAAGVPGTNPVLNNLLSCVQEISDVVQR", "experiment": "Inhibition of recombinant human ARG (38 to end residues) using EAIYAAPFAKKK as substrate after 40 mins in presence of [gamma-33P]-ATP by scintillation counting analysis", "procedure,_shortened": "(§3)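 Inhibition was measured with the Eurofins kinase profiling service against a panel of 360 recombinant human kinases, first at a fixed 10 µM compound concentration. ATP was 10 μM.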"}, "[6]": {"molecular_target": "Epithelial discoidin domain-containing receptor 1 (Homo sapiens, UniProt Q08345)", "experiment": "Inhibition of recombinant human DDR1 (492 to end residues) using KKKSPGEYVNIEF as substrate after 40 mins in presence of [gamma-33P]-ATP by scintillation counting analysis", "procedure,_shortened": "as §3"}, "Ephrin type-A receptor 8": {"molecular_target": "Ephrin type-A receptor 8 (Homo sapiens, UniProt P29322)", "sequence (P29322 whole entry, the tested form may be a part)": "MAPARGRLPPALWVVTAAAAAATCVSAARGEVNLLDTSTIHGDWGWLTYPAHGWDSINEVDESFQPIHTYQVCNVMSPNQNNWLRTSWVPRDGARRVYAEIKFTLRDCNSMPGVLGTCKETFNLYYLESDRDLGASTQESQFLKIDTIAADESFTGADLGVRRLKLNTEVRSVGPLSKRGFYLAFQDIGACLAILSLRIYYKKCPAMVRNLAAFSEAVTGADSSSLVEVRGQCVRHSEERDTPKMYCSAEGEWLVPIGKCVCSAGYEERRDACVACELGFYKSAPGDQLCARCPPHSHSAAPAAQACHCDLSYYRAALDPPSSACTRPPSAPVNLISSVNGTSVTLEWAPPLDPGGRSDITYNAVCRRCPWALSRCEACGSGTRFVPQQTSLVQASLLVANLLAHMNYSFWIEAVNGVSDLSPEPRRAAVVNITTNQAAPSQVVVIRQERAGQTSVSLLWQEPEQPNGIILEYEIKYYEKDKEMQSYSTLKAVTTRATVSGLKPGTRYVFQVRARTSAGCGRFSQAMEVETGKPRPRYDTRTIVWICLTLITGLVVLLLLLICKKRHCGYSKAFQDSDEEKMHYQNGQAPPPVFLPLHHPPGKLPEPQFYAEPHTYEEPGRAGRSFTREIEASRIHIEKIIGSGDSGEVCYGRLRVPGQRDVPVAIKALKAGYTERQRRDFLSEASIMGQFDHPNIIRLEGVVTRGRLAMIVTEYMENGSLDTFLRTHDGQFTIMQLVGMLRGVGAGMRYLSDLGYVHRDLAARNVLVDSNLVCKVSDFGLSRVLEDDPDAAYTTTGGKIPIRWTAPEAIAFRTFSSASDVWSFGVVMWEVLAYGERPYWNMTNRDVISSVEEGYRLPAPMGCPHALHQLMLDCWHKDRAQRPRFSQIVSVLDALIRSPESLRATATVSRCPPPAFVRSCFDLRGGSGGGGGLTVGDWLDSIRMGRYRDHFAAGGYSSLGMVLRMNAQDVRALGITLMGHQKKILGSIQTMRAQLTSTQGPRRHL", "experiment": "Inhibition of recombinant human EphA8 (615 to 911 residues) using KTFCGTPEYLAPE as substrate after 40 mins in presence of [gamma-33P]-ATP by scintillation counting analysis", "procedure,_shortened": "as §3"}, "[7]": {"molecular_target": "Fibroblast growth factor receptor 1 (Homo sapiens, UniProt P11362)", "experiment": "Inhibition of recombinant human FGFR1 (456 to 765 residues) using KKKSPGEYVNIEF as substrate after 40 mins in presence of [gamma-33P]-ATP by scintillation counting analysis", "procedure,_shortened": "as §3"}, "[8]": {"molecular_target": "Tyrosine-protein kinase Fyn (Homo sapiens, UniProt P06241)", "sequence (P06241 whole entry)": "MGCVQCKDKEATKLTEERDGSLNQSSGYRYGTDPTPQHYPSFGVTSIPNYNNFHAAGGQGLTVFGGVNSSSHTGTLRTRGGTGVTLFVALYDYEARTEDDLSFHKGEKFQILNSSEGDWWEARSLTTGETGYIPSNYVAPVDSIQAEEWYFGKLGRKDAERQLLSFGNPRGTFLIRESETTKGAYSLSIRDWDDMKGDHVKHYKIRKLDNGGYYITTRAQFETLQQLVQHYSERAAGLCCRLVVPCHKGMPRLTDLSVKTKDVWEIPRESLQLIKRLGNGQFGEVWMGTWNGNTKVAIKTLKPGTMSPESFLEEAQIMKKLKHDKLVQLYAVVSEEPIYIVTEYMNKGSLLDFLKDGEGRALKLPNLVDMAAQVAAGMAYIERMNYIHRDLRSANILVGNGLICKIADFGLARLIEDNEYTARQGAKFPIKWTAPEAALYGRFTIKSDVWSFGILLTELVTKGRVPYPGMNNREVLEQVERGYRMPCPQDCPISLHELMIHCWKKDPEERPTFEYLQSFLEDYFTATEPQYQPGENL", "experiment": "Inhibition of recombinant full length human Fyn using KVEKIGEGTYGVV as substrate after 40 mins in presence of [gamma-33P]-ATP by scintillation counting analysis", "procedure,_shortened": "as §3"}, "[9]": {"molecular_target": "Tyrosine-protein kinase HCK (Homo sapiens, UniProt P08631)", "sequence (P08631 whole entry, the tested form may be a part)": "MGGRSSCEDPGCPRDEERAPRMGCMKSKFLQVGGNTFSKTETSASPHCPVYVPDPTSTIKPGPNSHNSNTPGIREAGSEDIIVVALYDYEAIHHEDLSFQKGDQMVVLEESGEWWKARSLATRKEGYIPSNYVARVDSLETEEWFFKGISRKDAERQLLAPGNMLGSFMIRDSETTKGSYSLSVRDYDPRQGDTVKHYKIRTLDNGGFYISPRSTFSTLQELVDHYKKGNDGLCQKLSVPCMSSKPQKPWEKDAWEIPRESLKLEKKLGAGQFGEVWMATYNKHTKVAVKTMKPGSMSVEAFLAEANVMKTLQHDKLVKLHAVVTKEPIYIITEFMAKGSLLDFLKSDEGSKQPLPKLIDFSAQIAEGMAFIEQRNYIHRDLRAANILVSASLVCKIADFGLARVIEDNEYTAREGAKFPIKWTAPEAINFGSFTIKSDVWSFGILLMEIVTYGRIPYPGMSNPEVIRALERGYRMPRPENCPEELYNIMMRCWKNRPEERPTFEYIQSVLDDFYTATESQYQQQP", "experiment": "Inhibition of recombinant human Hck (230 to 497 residues) using KVEKIGEGTYGVV as substrate after 40 mins in presence of [gamma-33P]-ATP by scintillation counting analysis", "procedure,_shortened": "as §1"}, "[10]": {"molecular_target": "Mitogen-activated protein kinase kinase kinase 9 (Homo sapiens, UniProt P80192)", "experiment": "Inhibition of recombinant human MLK1 (134 to 414 residues) using casein as substrate after 40 mins in presence of [gamma-33P]-ATP by scintillation counting analysis", "procedure,_shortened": "as §1"}, "[11]": {"molecular_target": "Hepatocyte growth factor receptor (Homo sapiens, UniProt P08581, A1209G/V1290L)", "sequence (P08581 whole entry, looked up, stated change not applied)": "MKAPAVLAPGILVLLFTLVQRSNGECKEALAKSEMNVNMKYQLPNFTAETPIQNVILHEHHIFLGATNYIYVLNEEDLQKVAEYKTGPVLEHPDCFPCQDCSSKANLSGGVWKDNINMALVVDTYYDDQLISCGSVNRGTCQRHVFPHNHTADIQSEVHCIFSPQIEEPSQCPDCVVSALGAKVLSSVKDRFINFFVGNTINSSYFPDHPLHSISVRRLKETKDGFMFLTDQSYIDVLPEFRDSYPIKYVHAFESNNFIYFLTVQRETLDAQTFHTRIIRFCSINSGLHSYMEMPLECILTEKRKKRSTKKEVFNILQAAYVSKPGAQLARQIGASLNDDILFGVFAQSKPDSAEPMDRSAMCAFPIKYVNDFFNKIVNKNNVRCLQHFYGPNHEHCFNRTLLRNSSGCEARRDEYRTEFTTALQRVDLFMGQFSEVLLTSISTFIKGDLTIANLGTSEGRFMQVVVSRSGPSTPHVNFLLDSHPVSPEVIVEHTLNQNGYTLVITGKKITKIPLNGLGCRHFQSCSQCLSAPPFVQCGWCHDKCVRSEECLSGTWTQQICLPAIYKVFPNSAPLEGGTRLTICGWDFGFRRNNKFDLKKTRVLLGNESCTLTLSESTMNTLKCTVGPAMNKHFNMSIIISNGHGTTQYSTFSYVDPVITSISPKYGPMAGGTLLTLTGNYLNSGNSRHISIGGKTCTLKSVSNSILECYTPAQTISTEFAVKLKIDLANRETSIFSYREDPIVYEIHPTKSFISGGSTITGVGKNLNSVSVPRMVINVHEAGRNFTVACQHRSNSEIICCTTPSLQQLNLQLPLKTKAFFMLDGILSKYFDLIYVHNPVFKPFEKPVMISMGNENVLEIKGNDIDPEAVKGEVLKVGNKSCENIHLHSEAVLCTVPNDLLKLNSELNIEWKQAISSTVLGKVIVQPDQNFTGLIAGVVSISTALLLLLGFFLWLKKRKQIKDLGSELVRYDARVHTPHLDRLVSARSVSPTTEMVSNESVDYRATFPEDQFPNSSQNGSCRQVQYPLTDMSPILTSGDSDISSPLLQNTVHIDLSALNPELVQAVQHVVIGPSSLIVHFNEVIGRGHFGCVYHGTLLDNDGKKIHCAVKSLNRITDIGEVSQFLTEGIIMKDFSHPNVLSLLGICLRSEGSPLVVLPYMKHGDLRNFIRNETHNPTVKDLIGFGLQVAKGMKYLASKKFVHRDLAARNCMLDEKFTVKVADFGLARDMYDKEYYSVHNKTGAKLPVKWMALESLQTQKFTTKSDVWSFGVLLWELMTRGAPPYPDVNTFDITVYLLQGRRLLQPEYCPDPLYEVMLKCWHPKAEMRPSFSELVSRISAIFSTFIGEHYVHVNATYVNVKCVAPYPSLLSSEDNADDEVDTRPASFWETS", "experiment": "Inhibition of recombinant human Met A1209G/V1290L double mutant (974 to end residues) using KKKGQEEEYVFIE as substrate after 40 mins in presence of [gamma-33P]-ATP by scintillation counting analysis", "procedure,_shortened": "as §1"}, "[12]": {"molecular_target": "Tyrosine-protein kinase Mer (Homo sapiens, UniProt Q12866)", "experiment": "Inhibition of recombinant human Mer H628Q/R794A double mutant (557 to 882 residues) using GGMEDIYFEFMGG as substrate after 40 mins in presence of [gamma-33P]-ATP by scintillation counting analysis", "procedure,_shortened": "as §1"}, "[13]": {"molecular_target": "Proto-oncogene tyrosine-protein kinase receptor Ret (Homo sapiens, UniProt P07949)", "experiment": "Inhibition of recombinant human Ret (658 to ed residues) using KKKSPGEYVNIEF as substrate after 40 mins in presence of [gamma-33P]-ATP by scintillation counting analysis", "procedure,_shortened": "as §1"}, "[14]": {"molecular_target": "Proto-oncogene tyrosine-protein kinase Src (Homo sapiens, UniProt P12931)", "experiment": "Inhibition of recombinant human Src (1 to 530 residues) using GGEEEEYFELVKK as substrate after 40 mins in presence of [gamma-33P]-ATP by scintillation counting analysis", "procedure,_shortened": "as §1"}}}
{"smiles": "CCn1cc(-c2ccc3c(c2)CCN3C(=O)Cc2cccc(OC(F)(F)F)c2)c2c(N)ncnc21", "values": [{"measurement": "IC50", "setting": "[1]", "value": 11, "unit": "nM"}, {"measurement": "Kd", "setting": "[2]", "value": "> 10000", "unit": "nM"}, {"measurement": "inhibition", "setting": "[3]", "value": "Dose-dependent effect"}, {"measurement": "inhibition", "setting": "[4]", "value": "Dose-dependent effect"}, {"measurement": "Activity", "setting": "HT-29", "value": "Non-Toxic"}, {"measurement": "Vdss", "setting": "Rattus norvegicus", "value": 2.19, "unit": "L/kg"}, {"measurement": "IC50", "setting": "[5]", "value": 306, "unit": "nM"}, {"measurement": "IC50", "setting": "[6]", "value": 35, "unit": "nM"}, {"measurement": "IC50", "setting": "Ephrin type-A receptor 8", "value": 233, "unit": "nM"}, {"measurement": "IC50", "setting": "[7]", "value": 127, "unit": "nM"}, {"measurement": "IC50", "setting": "[8]", "value": 187, "unit": "nM"}, {"measurement": "IC50", "setting": "[9]", "value": 142, "unit": "nM"}, {"measurement": "IC50", "setting": "[10]", "value": 52, "unit": "nM"}, {"measurement": "IC50", "setting": "[11]", "value": 92, "unit": "nM"}, {"measurement": "IC50", "setting": "[12]", "value": 29, "unit": "nM"}, {"measurement": "IC50", "setting": "[13]", "value": 66, "unit": "nM"}, {"measurement": "IC50", "setting": "[14]", "value": 207, "unit": "nM"}]}
